Assay [1] deals with M21. The assay can be described thus: The compound was tested for its antiviral activity against HSV-1 (KOS) virus M-21 (GM137) cell line. In kind it is functional. The settings on record: Homo sapiens. Put shortly: (§1)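 Virus-induced cytopathogenicity in cell culture, scored microscopically. The value is the minimum concentration that cuts viral cytopathogenicity by 50%. Normal cell morphology was also checked microscopically at up to 400 μg/mL.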

In assay [2] the test system is E6SM. The assay can be described thus: The concentration required to reduce the cytopathogenicity of HSV-1 (KOS) in E6SM cell culture by 50% in presence of 0 ug/mL concentrations of benzylacyclouridine. In kind it is functional. The settings on record: Homo sapiens. Put shortly: (§2)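 E6SM cells infected with HSV-1 (KOS), with 6-aminothymine or benzylacyclouridine added to the medium at the stated concentration. The value is the minimum concentration that reduces viral cytopathogenicity by 50%.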

Assay [3] concerns E6SM. The assay can be described thus: The concentration required to reduce the cytopathogenicity of HSV-1 (KOS) in E6SM cell culture by 50% in presence of 1 ug/mL dThd. The settings on record: Homo sapiens. It is filed as functional. The method, boiled down:
(§3)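 E6SM cells infected with HSV-1 (KOS), with dThd added to the culture medium at the stated concentration. The value is the minimum concentration that reduces viral cytopathogenicity by 50%.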
A general note: Cytopathic effects are the visible damage that an infection or toxin causes in cultured cells.

Assay [4] has as its system E6SM. Put plainly: The compound was tested for its antiviral activity against vesicular stomatitis virus in E6SM cell culture. In kind it is functional. The settings on record: Homo sapiens. Put shortly:
as §1

Assay [5] deals with E6SM. The assay can be described thus: The concentration required to reduce the cytopathogenicity of HSV-1 (KOS) in E6SM cell culture by 50% in presence of 100 ug/ml concentrations of 6-aminothymine. It is filed as functional. The settings on record: Homo sapiens. Put shortly: as §2
The nature of assay [6]: The concentration required to reduce the cytopathogenicity of HSV-1 (KOS) in PRK cell culture by 50% in presence of 20 ug/mL concentrations of 6-aminothymine. In kind it is functional. The settings on record: Oryctolagus cuniculus. The method, boiled down: (§4)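 The cells were primary rabbit kidney (PRK) cultures infected with HSV-1 strain KOS, with 6-aminothymine co-present in the medium. The value is the minimum inhibitory concentration that reduces viral cytopathogenicity by 50%, using the previously described cytopathogenicity inhibition method.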

Assay [7] deals with E6SM. The assay can be described thus: The concentration required to reduce the cytopathogenicity of HSV-1 (KOS) in E6SM cell culture by 50% in presence of 20 ug/mL concentrations of 6-aminothymine. In kind it is functional. The settings on record: Homo sapiens. Put shortly:
as §2

In assay [8] the test system is E6SM. Put plainly: The concentration required to reduce the cytopathogenicity of HSV-1 (KOS) in E6SM cell culture by 50% in presence of 100 ug/mL of Urd. The settings on record: Homo sapiens. It is filed as functional. The method, boiled down:
(§5)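 E6SM cells infected with HSV-1 (KOS), with Urd or dUrd added alone or together with 6-aminothymine (50 μg/mL). The value is the minimum concentration that reduces viral cytopathogenicity by 50%.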

The test system of assay [9] is HeLa. Put plainly: The concentration required to reduce the cytopathogenicity of HSV-1 (KOS) in HeLa cell culture by 50% in presence of 4 ug/mL concentrations of 6-aminothymine. It is filed as functional. The settings on record: Homo sapiens.
In assay [10] the test system is E6SM. Put plainly: The concentration required to reduce the cytopathogenicity of HSV-1 (KOS) in E6SM cell culture by 50% in presence of 0 ug/mL concentrations of 6-aminothymine. In kind it is functional. The settings on record: Homo sapiens. Put shortly:
as §2

For assay [11], the system named is E6SM. The assay can be described thus: The concentration required to reduce the cytopathogenicity of HSV-1 (KOS) in E6SM cell culture by 50% in presence of 4 ug/mL concentrations of 6-aminothymine. It is filed as functional. The settings on record: Homo sapiens. Put shortly:
(§6)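 E6SM cultures were infected with HSV-1 strain KOS. 6-Aminothymine or benzylacyclouridine was present in the medium together with the test compound. The value is the minimum concentration giving 50% reduction of viral cytopathogenicity, scored by the earlier-described cytopathogenicity inhibition procedure.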

Assay [12] concerns E6SM. Put plainly: The concentration required to reduce the cytopathogenicity of HSV-1 (KOS) in E6SM cell culture by 50% in presence of 1 ug/mL of Urd and 50 ug/mL of 6-aminothymine. In kind it is functional. The settings on record: Homo sapiens. The method, boiled down:
as §5

Assay [13] relates to HeLa. Put plainly: The concentration required to reduce the cytopathogenicity of HSV-1 (KOS) in HeLa cell culture by 50% in presence of 20 ug/mL concentrations of 6-aminothymine. In kind it is functional. The settings on record: Homo sapiens.
Assay [14] concerns HeLa. Put plainly: The concentration required to reduce the cytopathogenicity of HSV-1 (KOS) in HeLa cell culture by 50% in presence of 100 ug/mL concentrations of 6-aminothymine. In kind it is functional. The settings on record: Homo sapiens.
A short description of assay [15]: The concentration required to reduce the cytopathogenicity of HSV-1 (KOS) in PRK cell culture 0 ug/mL specified concentrations of 6-aminothymine. It is filed as functional. The settings on record: Oryctolagus cuniculus.
The subject of assay [16] is E6SM. Put plainly: The concentration required to reduce the cytopathogenicity of HSV-1 (KOS) in E6SM cell culture by 50% in presence of 10 ug/mL concentrations of benzylacyclouridine. It is filed as functional, Homo sapiens. The method, boiled down:
as §2

The test system of assay [17] is HeLa. Put plainly: The concentration required to reduce the cytopathogenicity of HSV-1 (KOS) in HeLa cell culture by 50% in presence of 0 ug/mL concentrations of 6-aminothymine. The settings on record: Homo sapiens. It is filed as functional.
A short description of assay [18]: The concentration required to reduce the cytopathogenicity of HSV-1 (KOS) in PRK cell culture by 50% in presence of 100 ug/mL concentrations of 6-aminothymine. It is filed as functional. The settings on record: Oryctolagus cuniculus. Put shortly: as §4
The subject of assay [19] is E6SM. Put plainly: The concentration required to reduce the cytopathogenicity of HSV-1 (KOS) in E6SM cell culture by 50% in presence of 1 ug/mL of dUrd and 50 ug/mL of 6-aminothymine. In kind it is functional. The settings on record: Homo sapiens. The method, boiled down: as §5
The nature of assay [20]: The concentration required to reduce the cytopathogenicity of HSV-1 (KOS) in PRK cell culture by 50% in presence of 4 ug/mL concentrations of 6-aminothymine. In kind it is functional. The settings on record: Oryctolagus cuniculus. Put shortly: as §4
Assay [21] deals with E6SM. Put plainly: The concentration required to reduce the cytopathogenicity of HSV-1 (KOS) in E6SM cell culture by 50% in presence of 10 ug/mL of dUrd. It is filed as functional. The settings on record: Homo sapiens. Put shortly:
as §5

In assay [22] the test system is E6SM. The assay can be described thus: The concentration required to reduce the cytopathogenicity of HSV-1 (KOS) in E6SM cell culture by 50% in absence of 0 ug/mL dThd. It is filed as functional. The settings on record: Homo sapiens. The method, boiled down: as §3
Assay [23] can be described thus: The concentration required to reduce the cytopathogenicity of HSV-1 (KOS) in PRK cell culture by 50% in presence of specified concentrations of 6-aminothymine. In kind it is functional, Oryctolagus cuniculus. Put shortly:
as §4

For assay [24], the system named is M21. The assay can be described thus: The compound was tested for its antiviral activity against HSV-1 (KOS) virus in M-21 (GM137) cell line,. It is filed as functional. The settings on record: Homo sapiens. Put shortly: as §1
Assay [25] relates to HeLa. Put plainly: The concentration required to reduce the cytopathogenicity of HSV-1 (KOS) in HeLa cell culture by 50% in presence of specified concentrations of 6-aminothymine. It is filed as functional, Homo sapiens.
Assay [26] relates to E6SM. The assay can be described thus: The concentration required to reduce the cytopathogenicity of HSV-1 (KOS) in E6SM cell culture by 50% in presence of specified concentrations of benzylacyclouridine. In kind it is functional, Homo sapiens. The method, boiled down:
as §6

The test system of assay [27] is E6SM. The assay can be described thus: The concentration required to reduce the cytopathogenicity of HSV-1 (KOS) in E6SM cell culture by 50% in presence 0 ug/mL of 50 ug/mL of 6-aminothymine. The settings on record: Homo sapiens. It is filed as functional. The method, boiled down: as §2
Assay [28] concerns E6SM. The assay can be described thus: The concentration required to reduce the cytopathogenicity of HSV-1 (KOS) in E6SM cell culture by 50% in presence of specified concentrations of 6-aminothymine. It is filed as functional. The settings on record: Homo sapiens. The method, boiled down: as §6
The test system of assay [29] is E6SM. Put plainly: The concentration required to reduce the cytopathogenicity of HSV-1 (KOS) in E6SM cell culture by 50% in absence of dThd. It is filed as functional. The settings on record: Homo sapiens. The method, boiled down: as §3

Structures are written as SMILES. Values after ≈ are worked out from the molar mass of the structure shown. Values joined by “and” are separate entries in the source; they are usually repeats but may differ in a detail not shown here. Equal entries are not always repeated.

In the case of `Oc1ncc(/C=C/Br)c(O)n1`, the MIC50 in the assay on M21 [1] is 1 µg/mL (≈ 4.61 µM); in the assay on E6SM [2], 4 µg/mL; in the assay with E6SM [3], 7 µg/mL; in the assay with E6SM [4] it was greater than 400 µg/mL; with E6SM [5] it was greater than 400 µg/mL; in [6] it was greater than 400 µg/mL. The MIC50 in the assay on E6SM [7] is greater than 400 µg/mL; in the assay on E6SM [8], 4 µg/mL; with HeLa [9], greater than 200 µg/mL; with E6SM [10] it was 7 µg/mL; in the assay on E6SM [11], greater than 400 µg/mL; in the assay with E6SM [12], greater than 400 µg/mL. Further, the MIC50 was greater than 200 µg/mL with HeLa [13]; greater than 200 µg/mL with HeLa [14]; greater than 400 µg/mL in [15]; 4 µg/mL with E6SM [16]; 4 µg/mL in the assay with E6SM [16] (Homo sapiens, read-out: MIC50); 2 µg/mL in the assay with HeLa [17]. Besides, the MIC50 in assay [18] is greater than 400 µg/mL; in the assay with E6SM [19] it was greater than 400 µg/mL; in assay [20], greater than 400 µg/mL; with E6SM [21], 0.7 µg/mL; in the assay on E6SM [22], 7 µg/mL (≈ 32.3 µM).
`O=c1[nH]c(=O)n([C@H]2C[C@H](O)[C@@H](CO)O2)cc1/C=C/Br` [BRIVUDINE]: the MIC50 in [23] is 0.01 µg/mL; in [23] (Oryctolagus cuniculus, read-out: MIC50) it was 0.01 µg/mL; in the assay with M21 [24], 0.02 µg/mL (≈ 0.06 µM); in the assay with E6SM [3], 0.02 µg/mL; in the assay with E6SM [4], greater than 400 µg/mL; in the assay on E6SM [8], 0.02 µg/mL. Moreover, the MIC50 with HeLa [25] is 0.01 µg/mL and 0.02 µg/mL; with HeLa [25] (Homo sapiens, read-out: MIC50) it was 0.01 µg/mL; in the assay on E6SM [12], 0.02 µg/mL; in the assay on E6SM [26], 0.02 µg/mL; with E6SM [26] (Homo sapiens, read-out: MIC50) it was 0.04 µg/mL; with E6SM [27], 0.02 µg/mL (≈ 0.06 µM). Besides, the MIC50 in the assay on E6SM [28] is 0.02 µg/mL; with E6SM [19], 0.01 µg/mL; with E6SM [29] it was 0.02 µg/mL (≈ 0.06 µM); in the assay on E6SM [21], 0.02 µg/mL.

The values are drawn from ChEMBL document CHEMBL1123468, “Synthesis and antiviral activity of (E)-5-(2-bromovinyl)uracil and (E)-5-(2-bromovinyl)uridine” (1986).
